# TAAR1 antag – antagonists of human TAAR1 | Q96RJ0 | CHO RD-HGA16 TAAR1, Fluo-8 calcium fluorescence, antagonist | inhibition, % at 3 µM | 1.5% of 360,000 active | AID 624466;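 active = inhibition above a per-plate cutoff, the mean inhibition of test compounds on that plate plus 3 SD, cut at about 49% in these data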;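 note: 0% = DMSO plus EC80 beta-PEA response and 100% = DMSO alone without agonist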
#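 Material: RD-HGA16 CHO cells with stable hTAAR1 and Gα16; Dosing: single nominal final test compound concentration of 3 µM; Schedule: seeding 17-24 h prior, 75-min 37 °C, 30-min RT dye loading; Detection: kinetic Fluo-8 calcium fluorescence measurement; Measure: % inhibition from peak post-agonist over basal fluorescence ratio; Benchmarks: vehicle and agonist controls.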
# TAAR1 agonist – human TAAR1 agonism. CHO RD-HGA16 TAAR1, Fluo-8 calcium fluorescence; vehicle wells 0%, saturating PEA agonist 100%. activation, % at 3 µM. 0.99% of 360,000 active;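 active = activation above the mean activation of all test compounds in the run plus 3 SD, cut at about 38% in these data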
#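 Signal – calcium-sensitive Fluo-8 signal, excitation 470-495, emission 515-575 nm · System – RD-HGA16 (CHO) cells co-expressing Gα16 and hTAAR1 · Incubation – 17-24 h seeding, 75 min 37 °C dye, 30 min RT · Compound dosing – 3 µM single concentration · Repeats – no replicates (n 1)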
# OX1R antag-1 – antagonists of human orexin 1 receptor | CHO/OX1R cells, Fluo-8 calcium fluorescence, orexin A | inhibition, % at 5 µM | 0.43% of 330,000 active | AID 434989;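 active = inhibition above its plate's threshold, mean inhibition of all tested compounds on the plate plus 3 SD, cut at about 37% in these data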;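 note: 0% = orexin A challenge wells and 100% = SB-334867-A antagonist wells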
# Target sequence (O43613 whole entry, looked up): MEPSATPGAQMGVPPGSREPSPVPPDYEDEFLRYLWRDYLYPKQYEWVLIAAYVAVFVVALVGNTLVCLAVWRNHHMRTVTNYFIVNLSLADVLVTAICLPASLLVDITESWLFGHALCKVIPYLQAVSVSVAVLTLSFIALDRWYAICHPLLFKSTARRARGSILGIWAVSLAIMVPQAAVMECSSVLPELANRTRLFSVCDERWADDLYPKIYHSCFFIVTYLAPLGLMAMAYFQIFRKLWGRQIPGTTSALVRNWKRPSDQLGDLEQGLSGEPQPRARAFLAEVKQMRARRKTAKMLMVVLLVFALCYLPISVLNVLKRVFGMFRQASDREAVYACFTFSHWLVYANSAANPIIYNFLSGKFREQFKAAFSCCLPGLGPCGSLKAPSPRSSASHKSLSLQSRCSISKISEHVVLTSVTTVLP
# CHO parental Ca – counter-screen: ATP calcium response change in parental CHO cells. parental CHO-K1, ATP-induced calcium, Fluo-8 fluorescence. inhibition, % at 5.6 µM. 0.63% of 330,000 active;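 active = inhibition above that plate's mean sample inhibition plus 3 SD, cut at about 26% in these data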;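 note: 0% = ATP-challenged DMSO wells and 100% = DMSO wells without ATP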
#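 Material: parental CHO cells / Compound: single nominal dose of 5.6 µM per compound / Signal: Fluo-8 fluorescence / Replicates: singlicate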
# OX1R antag-2 – antagonists of human orexin 1 receptor (OX1R). inhibition, % at 6.6 µM. AID 485270. 1.8% of 330,000 active. OX1R-expressing cells, FRET antagonist read-out; in the data active = inhibition mostly above about 38%, no sharp cut-off; inactive = mostly below about 40%;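 note: 0% = agonist challenge alone and 100% = reference antagonist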
# OX1R Fluo8 conf – OX1R (human) antagonism, confirmed | shares compounds with OX1R antag-1 | CHO/OX1R cells, orexin A calcium Fluo-8 fluorescence | inhibition, % at 5 µM | 38% of 1,100 active; in the data active = inhibition above about 29%;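 note: 0% = agonist challenge alone and 100% = reference antagonist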
# CHO Ca triplic – counter-screen: parental CHO calcium response change, triplicate | 9.3% of 1,100 active | inhibition, % at 5.6 µM | parental CHO-K1, ATP-induced calcium, Fluo-8 fluorescence | shares compounds with OX1R antag-1;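 active = inhibition above a per-plate limit, the mean inhibition of that plate's test compounds plus 3 SD, cut at about 25% in these data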;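 note: 0% = ATP challenge with DMSO and 100% = DMSO without ATP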
# OX1R HTRF conf – confirmation of human orexin 1 receptor antagonists, HTRF format; shares compounds with OX1R antag-2; OX1R-expressing cells, HTRF antagonist assay; inhibition, % at 6.6 µM; 49% of 1,800 active; AID 492964; in the data active = inhibition above about 55%;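 note: CHO cells expressing OX1R stimulated with orexin A at about EC80; 0% = agonist challenge alone and 100% = reference antagonist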
# CHO-K1 HTRF cnt – counter-screen: parental CHO-K1 HTRF response | shares compounds with OX1R antag-2 | parental CHO-K1 cells, HTRF counterscreen | inhibition, % at 6.6 µM | 48% of 1,800 active; in the data active = inhibition above about 17%;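 note: 0% = agonist challenge with vehicle and 100% = vehicle alone without agonist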
# Starred values were filed as active, the others as inactive; / = not tested or not shown. An excerpt weighted towards active compounds, which were near 3.9% of everything screened.
SMILES,TAAR1 antag,TAAR1 agonist,OX1R antag-1,CHO parental Ca,OX1R antag-2,OX1R Fluo8 conf,CHO Ca triplic,OX1R HTRF conf,CHO-K1 HTRF cnt
NC(=S)N/N=C/c1ccccc1OCc1cccc(Cl)c1,/,/,54.3*,-4.5,80.6*,35.4*,2.1,80.9*,14.2
COc1ccc([N+](=O)[O-])cc1NC(=O)C(C)Sc1nc(-c2ccccc2)cs1 (stereo not given),5.8,0.4,-16.9,-5.3,22.2,/,/,/,/
Nn1c(-c2cccs2)nc2sc3c(c2c1=O)CCCC3,29.6,14.2,44.9*,-31.4,111.1*,19.8,5.0,81.4*,5.6
COc1ccc(C(=O)O/N=C(\N)c2ccccc2)c(OC)c1,12.0,4.6,-32.9,-10.5,15.9,/,/,/,/
Cc1nc2ccc(NC(=O)c3oc4ccc(F)cc4c3C)cc2s1,/,/,72.3*,-9.0,100.3*,58.8*,-10.7,92.6*,12.7
CCc1nc2ccc(C(=O)NCCCN3CCCC3=O)cn2c1N(C)C(=O)c1cccc(OC)c1,-19.9,14.3,/,/,/,/,/,/,/
Cc1ccc(Sc2c([N+](=O)[O-])ncn2C)cc1,-6.2,8.0,-4.8,-0.5,11.2,/,/,/,/
Cc1ccc([C@@H]2CC=C(C(=O)O)[C@H](c3cccc(Cl)c3)N2S(=O)(=O)c2ccccc2C)cc1,37.7,1.5,81.1*,1.8,86.0*,48.0*,-1.1,89.5*,4.0
Cc1ccc(Cn2nc(C)cc2C(=O)Nc2ccccc2Cl)cc1,-3.8,4.3,-41.0,-23.4,7.1,/,/,/,/
C=C(C)C(COc1c2occc2cc2ccc(=O)oc12)OC(C)(C)C(O)COc1c2occc2cc2ccc(=O)oc12 (stereo not given),57.6*,16.1,61.1*,-23.9,83.8*,39.3*,-5.5,87.9*,-1.5
CCOc1ccc(CCN2C(=O)C(=O)N([C@@H](CC(C)C)CN3CCC[C@H]3CN3C(=O)C(=O)NC[C@@H]3Cc3ccccc3)C[C@@H]2Cc2ccc(O)cc2)cc1,-2.3,-0.7,/,/,/,/,/,/,/
CSc1cccc(NC(=O)/C=C/c2ccccc2)c1,18.6,1.5,-15.9,-22.9,26.0,/,/,/,/
COc1cccc(/C=C2/Oc3ccccc3N(CC(=O)NCC3CCCO3)C2=O)c1 (stereo not given),/,/,75.2*,-13.3,109.4*,94.4*,-12.2,93.8*,13.2
COc1ccccc1C(=O)Nc1nc(-c2ccc(S(=O)(=O)N3CCOCC3)cc2)cs1,69.3*,31.3,32.6,24.3,88.9*,56.4*,29.0*,57.9*,15.4
CCOc1ccccc1-c1nc(-c2ccc(NC(=O)c3ccc(Br)o3)cc2)no1,17.1,2.7,35.4,-3.5,68.6*,16.5,-3.2,78.7*,18.3*
COC(=O)C1=C(C)N(Cc2cccc(C(F)(F)F)c2)C(=NCc2cc(OC)c(OC)c(OC)c2)NC1c1ccccc1C(F)(F)F (stereo not given),5.8,3.4,/,/,/,/,/,/,/
CC(C)(C)NC(=O)C(Cc1ccccc1)NS(=O)(=O)c1cccc2nsnc12 (stereo not given),2.5,-0.3,36.2,-16.8,115.6*,19.1,-8.8,80.2*,16.9*
COCCN1C(=O)COc2ccccc2C1C(=O)Nc1c(C)cccc1C (stereo not given),3.6,0.2,/,/,/,/,/,/,/
O=c1c2ccccc2oc2cc(-c3ccc4[nH]ccc4c3)ccc12,20.7,14.3,67.3*,-5.2,87.9*,75.7*,2.7,87.5*,5.1
CNC(=O)C1CN(C(=O)c2cccc(S(=O)(=O)N3c4ccccc4CC3C)c2)c2ccccc2O1 (stereo not given),2.9,0.5,36.4,-12.5,40.1*,19.9,-8.5,59.0*,-5.0
Oc1c(Br)cccc1/C=N/c1ncn[nH]1,-0.7,1.1,-7.5,-4.7,5.4,/,/,/,/
COc1cccc(/C=N/Nc2ncnc(Cl)c2N)c1O,-9.9,1.8,-1.2,-3.2,54.0,/,/,/,/
Cc1ccc(Cn2nc(C)cc2C(=O)Nc2ccc(Cl)cc2)cc1,-3.5,9.2,43.5,-19.1,55.8*,28.2,-14.4,61.6*,10.7
